Compound activity deposited in PubChem BioAssay by Sanford-Burnham Center for Chemical Genomics.
G6PDH counter = counter-screen for G6PDH assay hits: L. mesenteroides G6PDH inhibition. AID 1020. hit rate 0.12% among 200,000. Purified L. mesenteroides G6PDH, diaphorase/resazurin coupled fluorescence, 45 min. inhibition, % at 5 µM; in the data active = inhibition above about 50%
Diaph inh CS = counter-screen for diaphorase-based assays: diaphorase inhibitors and chemical oxidizers; diaphorase resazurin-to-resorufin fluorescence, NADH, 16 min; bacterial (C. kluyveri) enzyme, not human; inhibition, % at 20 µM; hit rate 0.69% among 190,000; AID 1217;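 active = primary screen inhibition at 20 µM above a set limit, cut at about 50% in these data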;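 also: plate controls were DMSO with full reaction for no effect and wells lacking NADH for full effect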
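material = Clostridium kluyveri diaphorase enzyme | amount = 0.14 U/mL diaphorase, enzyme working solution | schedule = incubation 16 min, room temperature | detection = fluorescence of resorufin formed from resazurin, Ex 544/Em 590 nm | benchmarks = positive control minus NADH, DMSO neutral control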
Diaphorase act = counter-screen for diaphorase-based assays: diaphorase activators and chemical reducers. Diaphorase/resazurin coupled assay, resorufin fluorescence, 16 min; active compounds read high; 1 = vehicle wells, 0 = NADH-free wells. activation factor at 20 µM. hit rate 0.005% among 190,000. AID 1229;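 active = diaphorase activity raised at least twofold by the compound at 20 µM; inactive = activation factor below 2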
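Assay system: bacterial diaphorase enzyme (C. kluyveri) / Input: enzyme 0.07 U/mL final / Medium: 50 mM HEPES pH 7.4 with 4.542 mM MgCl2, 0.005% Tween 20 / Doses: single compound dose of 20 µM, 1% DMSO final / Incubation: 16 min enzyme reaction, ambient temperature / Signal: fluorescence, excitation 544 nm and emission 590 nm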
FLuc inh counter = counter-screen for luciferase assay inhibitors: firefly luciferase inhibition; ATPLite firefly luciferase biochemical luminescence, 10 min; inhibition, % at 10 µM; hit rate 1.5% among 200,000; AID 1006;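 active = inhibition above about 50% when tested at 10 µM, limit read from the data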
Target sequence (P08659 whole entry, looked up): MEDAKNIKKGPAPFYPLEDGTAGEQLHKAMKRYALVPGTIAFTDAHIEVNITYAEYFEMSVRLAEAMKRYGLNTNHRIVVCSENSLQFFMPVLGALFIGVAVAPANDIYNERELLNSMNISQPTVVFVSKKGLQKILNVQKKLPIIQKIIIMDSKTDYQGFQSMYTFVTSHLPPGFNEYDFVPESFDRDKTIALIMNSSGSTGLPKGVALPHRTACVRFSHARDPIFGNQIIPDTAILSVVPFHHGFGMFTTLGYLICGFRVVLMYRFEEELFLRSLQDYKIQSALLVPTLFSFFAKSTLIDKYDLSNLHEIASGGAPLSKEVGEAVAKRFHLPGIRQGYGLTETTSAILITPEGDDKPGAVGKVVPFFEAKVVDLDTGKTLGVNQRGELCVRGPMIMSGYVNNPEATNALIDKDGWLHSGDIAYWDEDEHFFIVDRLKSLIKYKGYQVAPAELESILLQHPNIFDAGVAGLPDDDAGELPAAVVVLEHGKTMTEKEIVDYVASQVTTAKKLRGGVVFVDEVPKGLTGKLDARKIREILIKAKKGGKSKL
FLuc stim CS = firefly luciferase counter-screen for stimulation assays; ATPlite luciferase biochemical, luminescence, 10 min; 0 = ATP-free wells, 1 = DMSO control; activation factor at 10 µM; 200,000 tested, under 10 active; AID 1027;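 active = luciferase activation factor, scaled between plate controls, of at least 2 with compound at 10 µM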
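test system = cell-free luciferase reagent | medium = PBS as buffer for the ATP substrate | dosing = test compounds dosed from 2 mM stocks in 100% DMSO | incubation = 10 min at ambient temperature | detection = luminescence measurement of luciferase light output | benchmarks = low control with PBS replacing ATP, high control enzyme plus ATP without compound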
Starred values were filed as active, the others as inactive. This is a sample that favours compounds with a hit; in the whole collection about 2.3% have one here.

`CCOC(=O)c1cnc2c(-c3ccccc3)cnn2c1N` gave G6PDH counter 4.5, Diaph inh CS 1.3, Diaphorase act 1, FLuc inh counter 74.7* and FLuc stim CS 0.3.
`CC(=O)N1CCN(C2=Nc3cccc4cccc2c34)CC1` gave G6PDH counter 56.2*, Diaph inh CS 33.7, Diaphorase act 0.7, FLuc inh counter -1.7 and FLuc stim CS 1.
Cc1cc(C(=O)Nc2ccc3c(c2)OCCO3)c(C)o1 was read as G6PDH counter -16.8, Diaph inh CS 12.7, Diaphorase act 0.9, FLuc inh counter 54.5* and FLuc stim CS 0.5.
Screening O=C(N/N=C/c1cccc([N+](=O)[O-])c1)c1cc(-c2ccccc2)nc2ccccc12 returned G6PDH counter -20.0, Diaph inh CS 0.0, Diaphorase act 1, FLuc inh counter -10.2 and FLuc stim CS 1.1.
For Cc1cccnc1Nc1nc(-c2ccccn2)cs1 the results were G6PDH counter 53.4*, Diaph inh CS 16.0, Diaphorase act 0.8, FLuc inh counter 43.8 and FLuc stim CS 0.6.
COc1ccc(Cn2c(N)c(C#N)c3nc4ccccc4nc32)cc1 was read as G6PDH counter -14.6, Diaph inh CS 8.2, Diaphorase act 0.9, FLuc inh counter -6.9 and FLuc stim CS 1.1.
Screening O=C(CCCOc1ccc(Cl)cc1Cl)N/N=C/c1cccc([N+](=O)[O-])c1 returned G6PDH counter -6.5, Diaph inh CS 7.5, Diaphorase act 0.9, FLuc inh counter -3.7 and FLuc stim CS 1.
Cc1nn(C(=O)CNS(=O)(=O)c2ccccc2)c(C)c1Sc1ccc(Cl)cc1 was read as G6PDH counter 10.6, Diaph inh CS 14.2, Diaphorase act 0.9, FLuc inh counter -6.1 and FLuc stim CS 1.1.
Screening CCNC(=S)NNC(=O)c1csc2c1CCC(C)C2 (configuration not stated) returned G6PDH counter 2.2, Diaph inh CS -5.9, Diaphorase act 1.1, FLuc inh counter -1.6 and FLuc stim CS 1.
For O=C(CSc1nc(-c2ccccc2)nc2c1Cc1ccccc1O2)Nc1ccccc1 the results were G6PDH counter 6.1, Diaph inh CS 2.4, Diaphorase act 1, FLuc inh counter -4.8 and FLuc stim CS 1.
`COc1ccc(NC(=O)CC23CC4CC(CC(C4)C2)C3)cn1` gave G6PDH counter 12.0, Diaph inh CS 11.7, Diaphorase act 0.9, FLuc inh counter -1.0 and FLuc stim CS 1.
`Cc1cccc(C(=O)O/N=C(\N)c2cccc([N+](=O)[O-])c2)c1` gave G6PDH counter 3.9, Diaph inh CS 7.9, Diaphorase act 0.9, FLuc inh counter 87.1* and FLuc stim CS 0.1.
CSc1ccc(/C=N/NC(=O)c2ccc(C)c(C)c2)cc1 was read as G6PDH counter 1.5, Diaph inh CS -2.1, Diaphorase act 1, FLuc inh counter 8.1 and FLuc stim CS 0.9.
CCOc1ccc(N=Cc2c(O)cc(C)oc2=O)cc1 was read as G6PDH counter -12.3, Diaph inh CS 11.8, Diaphorase act 0.9, FLuc inh counter 52.8* and FLuc stim CS 0.5.
For CCOC(=O)Cc1ccc(NC(=O)c2ccc(C(C)(C)C)cc2)cc1 the results were G6PDH counter 1.4, Diaph inh CS 25.9, Diaphorase act 0.7, FLuc inh counter 53.8* and FLuc stim CS 0.5.
Screening CCOc1ccccc1NC(=O)c1ccc2nccnc2c1 returned G6PDH counter 1.5, Diaph inh CS 25.1, Diaphorase act 0.7, FLuc inh counter -4.7 and FLuc stim CS 1.
O=C(Nc1ccc2c(c1)OCCO2)c1cncc(Br)c1 was read as G6PDH counter -1.5, Diaph inh CS 5.2, Diaphorase act 0.9, FLuc inh counter 65.0* and FLuc stim CS 0.3.
`Cc1noc(N)c1C(=O)Nc1ccc(C(C)(C)C)cc1` gave G6PDH counter 0.9, Diaph inh CS 15.9, Diaphorase act 0.8, FLuc inh counter 67.1* and FLuc stim CS 0.3.
`O=C(Nc1ccc2c(c1)CCC2)c1ccccc1F` gave G6PDH counter -3.7, Diaph inh CS 1.6, Diaphorase act 1, FLuc inh counter 61.9* and FLuc stim CS 0.4.
CC1(C)Nc2ccccc2N(Cc2ccc([N+](=O)[O-])cc2)C1=O was read as G6PDH counter 5.9, Diaph inh CS 4.9, Diaphorase act 1, FLuc inh counter -9.0 and FLuc stim CS 1.1.
Screening CCOc1ccc(/C=N/NC(=O)Nc2ccccc2)cc1 returned G6PDH counter 23.4, FLuc inh counter 40.7 and FLuc stim CS 0.6.
`COc1ccc(C(=O)N/C(=C/c2ccco2)C(=O)NC2CCS(=O)(=O)C2)cc1` (configuration not stated) gave G6PDH counter 11.6, Diaph inh CS 5.2, Diaphorase act 0.9, FLuc inh counter -1.1 and FLuc stim CS 1.
Screening O=C(c1ccc2c3c(cccc13)CC2)C1CCCN(Cc2cccnc2)C1 (configuration not stated) returned G6PDH counter 16.2, Diaph inh CS 14.0, Diaphorase act 0.9, FLuc inh counter -7.0 and FLuc stim CS 1.1.
CCSc1nc2ccccc2c(=O)n1Cc1ccc(F)cc1 was read as G6PDH counter 1.3, Diaph inh CS 11.1, Diaphorase act 0.9, FLuc inh counter -7.9 and FLuc stim CS 1.1.
Screening S=c1[nH]ncn2c1cc1oc3ccccc3c12 returned G6PDH counter 5.9, Diaph inh CS 50.8*, Diaphorase act 0.5, FLuc inh counter 1.9 and FLuc stim CS 1.
Screening O=C(COCC(=O)N/N=C/c1ccc(F)cc1)N/N=C/c1ccc(F)cc1 returned G6PDH counter -23.4, Diaph inh CS 5.1, Diaphorase act 0.9, FLuc inh counter 20.6 and FLuc stim CS 0.8.
Screening Cc1ccc(NC(=O)c2ccc3c(c2)C(=O)N(Cc2cccnc2)C3=O)c(C)c1 returned G6PDH counter 5.3, Diaph inh CS -0.5, Diaphorase act 1, FLuc inh counter -1.2 and FLuc stim CS 1.
`CN(C)c1ccc(N=Nc2ccccc2C(=O)OCC(=O)NC2CCCC2)cc1` gave G6PDH counter -23.8, Diaph inh CS 13.1, Diaphorase act 0.9, FLuc inh counter 59.4* and FLuc stim CS 0.4.
Screening Cc1cc(C)c2nc(NNC(=O)c3cc(=O)c4ccccc4o3)sc2c1 returned G6PDH counter 16.3, Diaph inh CS 67.2*, Diaphorase act 0.3, FLuc inh counter 15.5 and FLuc stim CS 0.8.
For Cn1cc(CC(=O)NCCN2CCOCC2)c2ccccc21 the results were G6PDH counter 10.1, Diaph inh CS -1.5, Diaphorase act 1, FLuc inh counter -8.1 and FLuc stim CS 1.1.
